High-throughput results (PubChem BioAssay)
T cruzi inh: T. cruzi replication inhibition; T. cruzi beta-gal in NIH3T3, luminescence, 90 h; inhibition, % (concentration not given with the values); 300,000 compounds, 1.4% hits; AID 1885;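 active = mean inhibition across valid replicates above about 55%, limit read from the data; inconclusive = mean below that limit but half or more replicates reach it; inactive = mean below it, under half of replicates reach it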;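 also: signal also drops with host cell toxicity which is not excluded here; 0% = plate median of DMSO wells and 100% = zero luminescence signal; higher percent means less beta-gal luminescence so fewer parasites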
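Assay system: NIH/3T3 host cells with β-galactosidase reporter T. cruzi; input: 5,000 host fibroblasts per well; compound: single 50 nL compound addition per well in DMSO; timing: ≥90 h infection period, 3 h prior cell attachment; measured by: GalScreen β-gal luminescence, detergent lysis, 60 min; evaluation: percent inhibition of parasite-derived β-gal signal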
Mdm2-MdmX inh: inhibitors of human Mdm2/MdmX interaction; O15151+Q00987; inhibition, % at 8 µM; SaOS-2 split-luciferase Mdm2/MdmX complementation, luminescence; AID 485346; 330,000 compounds, 3% hits;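 active = inhibition of at least 50% at 8 µM in the primary screen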
Target sequence (O15151 whole entry, looked up): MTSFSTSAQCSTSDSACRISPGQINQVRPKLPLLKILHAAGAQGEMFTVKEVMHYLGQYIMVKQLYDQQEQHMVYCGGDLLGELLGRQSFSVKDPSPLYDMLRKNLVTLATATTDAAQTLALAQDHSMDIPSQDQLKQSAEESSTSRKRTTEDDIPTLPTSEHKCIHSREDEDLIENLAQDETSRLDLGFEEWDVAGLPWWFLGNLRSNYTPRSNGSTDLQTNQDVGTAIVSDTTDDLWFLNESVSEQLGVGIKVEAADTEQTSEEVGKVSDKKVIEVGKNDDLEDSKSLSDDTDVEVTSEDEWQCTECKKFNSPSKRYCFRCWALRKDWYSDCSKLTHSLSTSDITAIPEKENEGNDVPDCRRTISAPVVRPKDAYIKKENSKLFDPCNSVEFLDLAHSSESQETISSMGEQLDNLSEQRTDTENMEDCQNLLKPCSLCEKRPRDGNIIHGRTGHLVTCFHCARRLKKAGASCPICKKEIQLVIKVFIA
Target sequence (Q00987 whole entry, looked up): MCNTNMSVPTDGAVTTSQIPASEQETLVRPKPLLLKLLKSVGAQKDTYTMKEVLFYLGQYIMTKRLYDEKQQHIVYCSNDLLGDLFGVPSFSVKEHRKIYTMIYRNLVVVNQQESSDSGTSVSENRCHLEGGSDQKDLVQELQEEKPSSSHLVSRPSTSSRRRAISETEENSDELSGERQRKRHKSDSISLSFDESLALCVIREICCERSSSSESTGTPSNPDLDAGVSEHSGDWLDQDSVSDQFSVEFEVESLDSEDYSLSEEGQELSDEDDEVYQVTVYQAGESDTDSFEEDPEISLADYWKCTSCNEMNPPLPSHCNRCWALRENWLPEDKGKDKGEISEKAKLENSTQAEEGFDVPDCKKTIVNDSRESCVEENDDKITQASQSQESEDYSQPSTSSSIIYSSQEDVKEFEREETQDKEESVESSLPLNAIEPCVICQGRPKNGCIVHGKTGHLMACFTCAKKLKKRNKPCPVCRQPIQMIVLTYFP
Beta apoptosis: blocks beta cell apoptosis; INS-1E cytokine-induced death, ATP luminescence, 48 h; percent of positive-control rescue, neutral wells zero; protection from apoptosis, % (no concentration beside the values); 300,000 compounds, 0.8% hits;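 active = Every replicate reaches about 75%, or at least half do and their mean reaches it too, limit read from the data; inconclusive = At least half of replicates reach the limit but their mean does not; inactive = Under half of replicates reach the limit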;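 also: 0% = cytokine-treated negative control wells and 100% = positive control rescue; higher means more ATP so stronger rescue from cytokine killing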
SKKanGAS inh: inhibitors of SKKanGAS S. pyogenes growth in kanamycin (SK-promoter or general growth effect); BacTiter-Glo, 6 h; inhibition, % at 7.5 µM; AID 1662; 300,000 compounds, 1.3% hits;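 active = mean replicate score, as percent of positive control median, at least 50; inconclusive = mean below 50 but one replicate at or above 50; inactive = mean and every replicate below 50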;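 also: strain carries kanamycin resistance gene driven by streptokinase promoter and grows in 40 µg/ml kanamycin; loss of luminescence reflects streptokinase promoter inhibition or plain growth inhibition; 0% = median of DMSO wells and 100% = positive control at its reference dose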
L major viab: inhibitors of Leishmania major promastigote growth | Leishmania major promastigotes, resazurin fluorescence viability | inhibition, % at 10 µM | 200,000 compounds, 9% hits | AID 1063; in the data active = inhibition above about 50%;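 also: promastigotes grown with compound for 44 hours at 28 °C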
CSC inhib: cancer stem cell inhibition; cancer stem cell-like cells viability, luminescence; inhibition, % at 7.5 µM; 300,000 compounds, 1.1% hits; in the data active = inhibition above about 75%; inconclusive = no clear call, values can overlap the other calls; tested in HMLE shEcad cells
Mdm2-MdmX conf: confirmation of human Mdm2/MdmX interaction inhibitors. shares compounds with Mdm2-MdmX inh. Mdm2-MdmX binding, luminescent assay. inhibition, % at 8 µM. 10,000 compounds, 55% hits. AID 489028; in the data active = inhibition above about 40%
FLuc counter: counter-screen for Mdm2/MdmX inhibitors: full-length luciferase | SaOS-2 full-length luciferase counterscreen, luminescence | AID 504607 | 6,200 compounds, 77% hits | shares compounds with Mdm2-MdmX inh | inhibition, % at 8 µM;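 active = mean inhibition at 8 µM reaching about 37%, which flags the compound as non-specific, limit read from the data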;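 also: p53-null SaOS-2 cells with luciferase driven by a doxycycline-inducible promoter; compound on cells about two nights before reading with doxycycline added after day one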
* = called active by the depositor; ? = inconclusive; / = no result shown. Rows were chosen to be rich in hits. Some 9.4% of all compounds tested hit in one or more screens of this group.

SMILES	T cruzi inh	Mdm2-MdmX inh	Beta apoptosis	SKKanGAS inh	L major viab	CSC inhib	Mdm2-MdmX conf	FLuc counter
C=CCNC(=S)NN=C1CCCCCCC1	-13	12	2	0	7	-10	/	/
O=C(OCC(O)COc1ccccc1)c1ccc([N+](=O)[O-])cc1 (centres undefined)	16	-35	8	0	/	3	/	/
Cc1ccccc1Nc1c(-c2ccncc2)nc2ccc(Cl)cn12	36	75*	-20	-5	75*	-1	49*	71*
COc1ccc(/C=N/Nc2cc(C)nc3ccc(OC)cc23)c(OC)c1	58*	100*	117*	-4	/	101*	99*	51*
CCOc1ccc(NC(=O)NCCCCc2ccccc2)cc1	18	50*	-7	?	/	15	23	/
CCOc1ccc(NC(=O)C(CC(=O)O)Cc2ccccc2)cc1 (centres undefined)	-14	-3	-1	10	0	1	/	/
COc1ccccc1C(=O)NC(=O)COC(=O)c1ncc(Cl)c(Cl)c1Cl	-17	14	-3	-17	/	4	/	/
CCCn1c(NC(=O)c2cccc(S(=O)(=O)N3CCCC3)c2)nc2ccccc21	48	93*	21	64*	33	/	76*	57*
O=C(O)CCCCCNc1ccc2nsnc2c1[N+](=O)[O-]	4	-4	-5	8	0	/	/	/
O=C(c1cccc(Br)c1)N1CCN(S(=O)(=O)N2CCCCCC2)CC1	6	19	/	14	/	-6	/	/
O=S(=O)(N/N=C\c1cccnc1)c1ccccc1	-13	20	5	-1	-9	-4	/	/
CC(=O)OCCCNc1cc(Sc2ccc(C)cc2)c2nonc2c1[N+](=O)[O-]	8	54*	-21	-6	6	12	59*	68*
COc1ccc(/C=N/NC(=O)c2ccoc2C)cc1COc1c(C)cccc1C	11	76*	54	19	100*	70	32	/
Oc1ccc(Cl)cc1Cc1cc(Cl)ccc1O	-7	87*	24	19	-8	114*	60*	48*
Cc1cccc(NCc2ccccc2O)c1C	-1	-9	-1	11	-3	8	/	/
Cc1ccc(CN2CC(C(=O)Nc3ccc4c(C)cc(=O)oc4c3)CC2=O)cc1 (centres undefined)	-14	13	0	-2	4	1	/	/
COc1ccc(Cl)c(Cn2c(NCC(C)O)nc3c2c(=O)n(C)c(=O)n3C)c1 (centres undefined)	-13	20	-3	-1	2	-3	/	/
Cc1nc(C(=O)Nc2ccccc2)sc1C1(C)CC(c2cccc([N+](=O)[O-])c2)=NO1 (centres undefined)	50	85*	3	16	/	10	63*	49*
CC(c1ccco1)N(C(=O)c1cc(Cl)cc(Cl)c1)c1ccccn1 (centres undefined)	11	7	-3	-3	/	/	/	/
Cc1ccc2c(c1)C1CC(C)(O2)N(c2cccc(C(=O)NC3CCN(Cc4ccccc4)CC3)c2)C(=O)N1 (centres undefined)	28	44	-7	1	/	-8	/	/
OCCNc1nc(Nc2ccc(Br)cc2)nc2ccccc12	62*	70*	22	-2	100*	49	55*	67*
OC(C#CCCN1CCCCC1)(c1ccccc1)c1ccccc1	-7	14	/	-3	/	/	/	/
O=C(/C=C/Nc1ccc(S(=O)(=O)Nc2ncccn2)cc1)c1ccc2ccccc2c1	30	46	-3	3	/	-5	/	/
c1ccc(-c2nc(NCc3ccco3)c3ccccc3n2)nc1	49	65*	101*	95*	100*	-6	-8	/
COc1cc(-c2nnc(NC(=O)CCS(=O)(=O)c3ccc(F)cc3)o2)cc(OC)c1OC	-5	72*	/	16	/	7	69*	48*
SMILES	T cruzi inh	Mdm2-MdmX inh	Beta apoptosis	SKKanGAS inh	L major viab	CSC inhib	Mdm2-MdmX conf	FLuc counter
Cc1ncc(CO)c(/C=N/Nc2ccc(C(F)(F)F)cn2)c1O	30	75*	116*	1	/	89*	72*	34
CC1CCCC(C)N1C(=O)COC(=O)c1ccc(F)c(S(=O)(=O)N2CCOCC2)c1 (centres undefined)	-3	22	/	-3	/	-8	/	/
Cn1c(C(=O)N2CCN(c3nc4ccccc4s3)CC2)cc2sccc21	2	-12	-13	8	-2	/	/	/
Cn1c(SCc2cccc([N+](=O)[O-])c2)nc2c(c1=O)SCC2	7	36	11	6	16	9	/	/
O=c1c2ccccc2nc(-c2ccc(Cl)c(Cl)c2)n1O	3	82*	40	37	-13	0	64*	27
Cc1ccc(OCc2ccc([N+](=O)[O-])cc2)c([N+](=O)[O-])n1	3	-39	4	-1	/	-8	/	/
O=C(Nc1ccc(F)c(Cl)c1)Nc1csc2ccccc12	26	94*	83*	95*	/	77*	58*	35
Cc1cccc(C(=O)O/N=C(\N)c2ccc(Br)cc2)c1	2	51*	-2	-4	-1	-13	-8	/
CC1CCC(C(C)C)C(OC(=O)C[n+]2cc(-c3ccc(Cl)cc3)n3c2CCCCC3)C1 (centres undefined)	56*	85*	106*	22	100*	-4	74*	36*
COC(=O)/C(=C1/Oc2cc(C)oc(=O)c2S1)C(F)(F)F	47	100*	-6	-1	49	-14	100*	51*
O=C(CCN1C(=O)/C(=C/c2ccccc2Cl)SC1=S)N1CCCC1	-26	62*	-155	8	/	13	24	/
COc1ccc(/C=N/NC(=O)c2cc(C)oc2C)cc1OCc1ccccc1	12	62*	0	2	/	7	8	/
CN1C(=O)/C(=C2\SC(N3CCCCCC3)=NC2=O)c2ccccc21	34	-18	/	3	35	7	/	/
Cc1ccc(S(=O)(=O)NCC(=O)N2CCOCCOCCOCC2)cc1	-4	-1	-3	2	/	1	/	/
Cc1cccc2sc(NNC(=O)c3ccc(S(=O)(=O)N4CC(C)CC(C)C4)cc3)nc12 (centres undefined)	66*	88*	110*	92*	99*	118*	87*	55*
